The record followed here is ChEMBL document CHEMBL2021827, “Caspase-1 inhibitors from an extremophilic fungus that target specific leukemia cell lines” (2012).

The source made the active and inactive calls. The calls are words filed in the database; no cut-off is given here.

Assay [1] concerns THP-1. Description: Inhibition of IL-1beta production in human THP1 cells at 250 uM by ELISA. It is filed as functional, cell-based. In outline: (§1)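 THP-1 cells are kept in RPMI with 10% FBS, 0.05 mM 2-mercaptoethanol, sodium pyruvate and penicillin/streptomycin/amphotericin B. They are differentiated with PMA (1 µg/mL) 24 h beforehand, scraped, and resuspended at 1.0 × 10^6 cells/mL. Cells are co-exposed to compound, LPS (20 ng/mL) and TiO2 nanowires (100 µg/mL) for 24 h at 37 °C in CO2. Supernatant IL-1β is measured by ELISA read at 490 nm.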
On the technique in general: In an ELISA, binding on a coated surface is turned into a signal by an enzyme label.

Assay [2] addresses T1, Caspase-1 (Homo sapiens) (UniProt P29466).
T1 sequence (whole entry): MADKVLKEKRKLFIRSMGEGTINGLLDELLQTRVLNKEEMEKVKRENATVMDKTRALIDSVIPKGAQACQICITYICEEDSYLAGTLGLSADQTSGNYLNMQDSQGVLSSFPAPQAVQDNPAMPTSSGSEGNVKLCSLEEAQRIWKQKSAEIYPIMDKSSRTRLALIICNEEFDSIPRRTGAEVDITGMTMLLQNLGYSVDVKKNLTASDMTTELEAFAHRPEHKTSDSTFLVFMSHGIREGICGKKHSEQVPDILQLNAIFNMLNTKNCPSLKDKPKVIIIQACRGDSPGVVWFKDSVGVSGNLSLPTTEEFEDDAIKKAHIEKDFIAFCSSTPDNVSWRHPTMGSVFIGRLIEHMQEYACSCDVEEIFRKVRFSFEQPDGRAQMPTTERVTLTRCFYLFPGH
The assay is described as follows: Inhibition of caspase-1 in human THP1 cells after 24 hrs by fluorometric assay. As to conditions: THP-1. In kind it is cell-based.

The subject of assay [3] is HL-60(TB). Description: Cytotoxicity against human HL-60(TB) cells by MTS assay. It is filed as functional. (In general: Tetrazolium dyes change colour on reduction, which living cells bring about.)
The subject of assay [4] is THP-1. Description: Inhibition of IL-1beta production in human THP1 cells at 5 uM by dilution assay. In kind it is functional, cell-based. In outline: as §1
In assay [5] the test system is Leukemia cell. Description: Cytotoxicity against human leukemia cells by MTS assay. In kind it is functional, cell-based.
Assay [6] has as its system RPMI-8226. Description: Cytotoxicity against human RPMI8226 cells by MTS assay. In kind it is functional.
The test system of assay [7] is THP-1. Description: Inhibition of IL-1beta production in human THP1 cells at 50 uM by dilution assay. It is filed as functional, cell-based. The gist of the method:
as §1

The test system of assay [8] is SR. Description: Cytotoxicity against human SR cells by MTS assay. In kind it is functional.
In assay [9] the test system is CCRF-CEM. Description: Cytotoxicity against human CCRF-CEM cells by MTS assay. It is filed as functional.

As to `C/C=C/c1cc(=O)c([C@@H]2OC(=O)c3cc(OC)cc(OC)c32)co1`, the inhibition entry in assay [1] is “Active”.

In the case of `CCCc1cc(=O)c([C@@H]2OC(=O)c3cc(OC)cc(OC)c32)co1`, the inhibition entry in [2] was “inactive”. In assay [1], the inhibition entry was “Active”. In addition, in assay [3], the outcome was inactive.

Turning to `C/C=C/C1=CC2=CC(=O)[C@](C)(OC(=O)c3c(C)cc(O)cc3O)[C@H](O)[C@H]2CO1` [BERKAZAPHILONE B], the IC100 in assay [2] was 25 µM. In addition, the inhibition result in assay [1] and in assay [4] was “Active” each time. In addition, in assay [5], the outcome was Active. The compound also gave a GI50 in [6] of 2140 nM.

In assay [2], `C/C=C/C1=CC2=CC(=O)[C@](C)(O)[C@H](OC(=O)c3c(C)cc(O)cc3O)[C@H]2CO1` [BERKAZAPHILONE C] displayed an IC100 of 25 µM. In addition, the inhibition result in assay [1] and in assay [7] was “Active” in each case. In addition, the result in [5] was Active. In assay [8], the GI50 was 380 nM.

As to `COc1cc(OC)c2c(c1)C(=O)O[C@H]2c1coc(C)cc1=O` [PENISIMPLICISSIN], in assay [1], the inhibition result was “Active”. The result in assay [5] was Active. In addition, the GI50 in [9] is 200 nM; in assay [3] it was 1480 nM.

As a reminder, the GI50 is the concentration at which growth is held to half of that of the control. Higher therefore signals less potent growth inhibition.
